Results: ChEMBL document CHEMBL1671767, “Fusidic acid resistance determinants in Staphylococcus aureus clinical isolates” (2010)
Values after ≈ are worked out from the molar mass of the structure shown.

Tests used:
Format in all cases: functional
Staphylococcus aureus [1] = test: Antibacterial activity against fusidic acid-resistant Staphylococcus aureus harboring A67T in domain 1 and H457Y mutation in domain 3 of EF-G encoded by fusA gene after 16 to 20 hrs by CLSI agar dilution method
In short: (§1)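 Clinical isolates collected at a Taiwanese teaching hospital, 2002–2007. Inoculum was made by direct colony suspension to 0.5 McFarland. 10^4 CFU/spot was applied by Steers replicator onto Mueller-Hinton agar containing fusidic acid at 0.03 to 128 μg/ml. Plates were incubated at 33 to 35°C for 16–20 h. S. aureus ATCC 29213 served as control. Resistance breakpoint was 2 μg/ml.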

Staphylococcus aureus [2] = test: Antibacterial activity against fusidic acid-resistant Staphylococcus aureus harboring L461K mutation in domain 3 of EF-G encoded by fusA gene after 16 to 20 hrs by CLSI agar dilution method; in short: as §1
Staphylococcus aureus [3] = test: Antibacterial activity against fusidic acid-resistant Staphylococcus aureus harboring H457Q and L461F mutations in domain 3 of EF-G encoded by fusA gene after 16 to 20 hrs by CLSI agar dilution method; in short: as §1
Staphylococcus aureus [4] = test: Antibacterial activity against Staphylococcus aureus harboring P406L mutation in domain 3 of EF-G encoded by fusA gene after 16 to 20 hrs by CLSI agar dilution method; in short: as §1
Staphylococcus aureus [5] = test: Antibacterial activity against fusidic acid-resistant, methicillin-resistant Staphylococcus aureus after 16 to 20 hrs by CLSI agar dilution method; in short: as §1
Staphylococcus aureus [6] = test: Antibacterial activity against fusidic acid-resistant Staphylococcus aureus harboring E444K mutation in domain 3 of EF-G encoded by fusA gene after 16 to 20 hrs by CLSI agar dilution method; in short: as §1
Staphylococcus aureus [7] = test: Antibacterial activity against Staphylococcus aureus harboring L461S mutation in domain 3 of EF-G encoded by fusA gene after 16 to 20 hrs by CLSI agar dilution method; in short: as §1
Staphylococcus aureus [8] = test: Antibacterial activity against methicillin-susceptible Staphylococcus aureus harboring M651I mutation in domain 5 of EF-G encoded by fusA gene after 16 to 20 hrs by CLSI agar dilution method
In short: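 Agar dilution per CLSI on Mueller-Hinton agar, fusidic acid 0.03 to 128 μg/ml. Inoculum from direct colony suspension adjusted to 0.5 McFarland, 104 CFU/spot applied by Steers replicator. Plates incubated 33 to 35°C for 16 to 20 h. S. aureus ATCC 29213 as control strain; resistance breakpoint 2 μg/ml.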

Staphylococcus aureus [9] = test: Antibacterial activity against fusidic acid-resistant Staphylococcus aureus harboring H457Q and L461K mutations in domain 3 of EF-G encoded by fusA gene after 16 to 20 hrs by CLSI agar dilution method; in short: as §1
Staphylococcus aureus [10] = test: Antibacterial activity against Staphylococcus aureus harboring M453I mutation in domain 3 of EF-G encoded by fusA gene after 16 to 20 hrs by CLSI agar dilution method; in short: as §1
Staphylococcus aureus [11] = test: Antibacterial activity against fusidic acid-resistant Staphylococcus aureus harboring E444V and L461F mutations in domain 3 of EF-G encoded by fusA gene after 16 to 20 hrs by CLSI agar dilution method; in short: as §1
Staphylococcus aureus [12] = test: Antibacterial activity against fusidic acid-resistant methicillin-susceptible Staphylococcus aureus harboring P404L mutation in domain 3 of EF-G encoded by fusA gene after 16 to 20 hrs by CLSI agar dilution method; in short: as §1
Staphylococcus aureus [13] = test: Antibacterial activity against fusidic acid-resistant, methicillin-susceptible Staphylococcus aureus after 16 to 20 hrs by CLSI agar dilution method
In short: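 Clinical isolates from a Taiwan teaching hospital, 2002–2007. CLSI agar dilution: colonies suspended directly to 0.5 McFarland, and 10^4 CFU/spot applied by Steers replicator to Mueller-Hinton agar containing fusidic acid at 0.03 to 128 μg/ml. Plates incubated 16 to 20 h at 33 to 35°C. S. aureus ATCC 29213 used as control; resistance breakpoint 2 μg/ml.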

Staphylococcus aureus [14] = test: Antibacterial activity against fusidic acid-resistant Staphylococcus aureus harboring M16I in domain 1 and H457Y mutation in domain 3 of EF-G encoded by fusA gene after 16 to 20 hrs by CLSI agar dilution method; in short: as §1
Staphylococcus aureus [15] = test: Antibacterial activity against Staphylococcus aureus harboring […] and C473S mutations in domain 3 of EF-G encoded by fusA gene after 16 to 20 hrs by CLSI agar dilution method; in short: as §1
Staphylococcus aureus [16] = test: Antibacterial activity against fusidic acid-resistant Staphylococcus aureus harboring A70V in domain 1 and H457Y mutation in domain 3 of EF-G encoded by fusA gene after 16 to 20 hrs by CLSI agar dilution method; in short: as §1
Staphylococcus aureus [17] = test: Antibacterial activity against fusidic acid-resistant Staphylococcus aureus harboring H457Q mutation in domain 3 of EF-G encoded by fusA gene after 16 to 20 hrs by CLSI agar dilution method; in short: as §1
Staphylococcus aureus [18] = test: Antibacterial activity against fusidic acid-resistant Staphylococcus aureus harboring R76C in domain 1 and H457Y mutation in domain 3 of EF-G encoded by fusA gene after 16 to 20 hrs by CLSI agar dilution method; in short: as §1
Staphylococcus aureus [19] = test: Antibacterial activity against fusidic acid-resistant Staphylococcus aureus harboring H457Y mutation in domain 3 of EF-G encoded by fusA gene after 16 to 20 hrs by CLSI agar dilution method; in short: as §1
Staphylococcus aureus [20] = test: Antibacterial activity against fusidic acid-resistant Staphylococcus aureus harboring A71V in domain 1 and P404L mutation in domain 3 of EF-G encoded by fusA gene after 16 to 20 hrs by CLSI agar dilution method; in short: as §1
Staphylococcus aureus [21] = test: Antibacterial activity against fusidic acid-resistant methicillin-resistant Staphylococcus aureus harboring P404L mutation in domain 3 of EF-G encoded by fusA gene after 16 to 20 hrs by CLSI agar dilution method; in short: as §1
Staphylococcus aureus [22] = test: Antibacterial activity against Staphylococcus aureus harboring G451V mutation in domain 3 of EF-G encoded by fusA gene after 16 to 20 hrs by CLSI agar dilution method; in short: as §1
Staphylococcus aureus [23] = test: Antibacterial activity against fusidic acid-resistant Staphylococcus aureus harboring A376V in domain 2 and L456F mutation in domain 3 of EF-G encoded by fusA gene after 16 to 20 hrs by CLSI agar dilution method; in short: as §1
Staphylococcus aureus [24] = test: Antibacterial activity against methicillin-susceptible Staphylococcus aureus harboring P478S mutation in domain 3 of EF-G encoded by fusA gene after 16 to 20 hrs by CLSI agar dilution method; in short: as §1

SMILES: CC(=O)O[C@H]1C[C@@]2(C)[C@@H](C[C@@H](O)[C@H]3[C@@]4(C)CC[C@@H](O)[C@@H](C)[C@@H]4CC[C@@]32C)/C1=C(\CCC=C(C)C)C(=O)O [FUSIDIC ACID]
- MIC (Staphylococcus aureus [1]): 128 µg/mL (≈ 248 µM)
- MIC (Staphylococcus aureus [2]): > 128 µg/mL
- MIC (Staphylococcus aureus [3]): 128 µg/mL (≈ 248 µM)
- MIC (Staphylococcus aureus [4]): 16 µg/mL (≈ 31 µM)
- MIC50 (Staphylococcus aureus [5]): 32 µg/mL (≈ 61.9 µM)
- MIC90 (Staphylococcus aureus [5]): > 128 µg/mL
- MIC (Staphylococcus aureus [6]): 16 µg/mL (≈ 31 µM)
- MIC (Staphylococcus aureus [7]): 4 µg/mL (≈ 7.74 µM)
- MIC (Staphylococcus aureus [8]): 2 µg/mL (≈ 3.87 µM)
- MIC (Staphylococcus aureus [9]): > 128 µg/mL
- MIC (Staphylococcus aureus [10]): 8 µg/mL (≈ 15.5 µM)
- MIC (Staphylococcus aureus [11]): 32 µg/mL (≈ 61.9 µM)
- MIC (Staphylococcus aureus [12]): 16 µg/mL (≈ 31 µM)
- MIC50 (Staphylococcus aureus [13]): 8 µg/mL (≈ 15.5 µM)
- MIC90 (Staphylococcus aureus [13]): 16 µg/mL (≈ 31 µM)
- MIC (Staphylococcus aureus [14]): 16 µg/mL (≈ 31 µM)
- MIC (Staphylococcus aureus [15]): > 128 µg/mL
- MIC (Staphylococcus aureus [16]): > 128 µg/mL
- MIC (Staphylococcus aureus [17]): 8 µg/mL (≈ 15.5 µM)
- MIC (Staphylococcus aureus [18]): > 128 µg/mL
- MIC (Staphylococcus aureus [19]): 128 µg/mL (≈ 248 µM)
- MIC (Staphylococcus aureus [20]): 8 µg/mL (≈ 15.5 µM)
- MIC (Staphylococcus aureus [21]): 8 µg/mL (≈ 15.5 µM)
- MIC (Staphylococcus aureus [22]): 8 µg/mL (≈ 15.5 µM)
- MIC (Staphylococcus aureus [23]): 32 µg/mL (≈ 61.9 µM)
- MIC (Staphylococcus aureus [24]): 8 µg/mL (≈ 15.5 µM)
